The source of these data is ChEMBL document CHEMBL1134771, “Synthesis and antimalarial activity of novel medium-sized 1,2,4,5-tetraoxacycloalkanes” (J Med Chem, 2001).

What is called EC50 is the concentration needed to bring the measured effect to its halfway point. A low value points to higher potency in that assay. In general, ED50 refers to the dose at which the effect has come halfway, by size or by number of responders. Higher therefore signals weaker potency.

Assay [1] has as its system Plasmodium falciparum. Description: In vitro antimalarial activity for Plasmodium falciparum. Format: functional, organism-based. In short, it runs like this: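 Chloroquine-sensitive P. falciparum FCR-3 strain cultured in vitro; EC50 determined.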
In assay [2] the test system is Mus musculus. Description: In vivo antimalarial activity against Plasmodium berghei infected mice (Mus musculus) on oral administration. The assay is classed as functional. In short, it runs like this: (§1)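 Mice infected with P. berghei NK 65. Compounds were prepared in olive oil at various concentrations and given orally to groups of five mice once daily on days 0–3, starting on the day of infection. Parasitemia was read on day 4, and ED50/ED90 were derived by the earlier protocol.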

For assay [3], the system named is Mus musculus. The assay can be described thus: in vivo antimalarial activity against Plasmodium berghei infected mice (Mus musculus) on oral administration. The assay is classed as functional. In short, it runs like this: as §1
Assay [4] is described as follows: Mean of EC50 value for FM3A cells/ mean of EC50 value for Plasmodium falciparum. The assay is classed as functional. In short, it runs like this: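 Selectivity is the mean EC50 against FM3A mouse mammary tumor cells divided by the mean EC50 against P. falciparum FCR-3.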
The subject of assay [5] is Mus musculus. Description: in vivo antimalarial activity against Plasmodium berghei infected mice (Mus musculus) on intraperitoneal administration. Format: functional. To be noted: ip. In short, it runs like this: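 Mice infected with P. berghei NK 65. Compounds were prepared in olive oil at various concentrations and injected intraperitoneally into groups of five mice once daily on days 0–3, starting on the day of infection. Parasitemia was measured on day 4, and ED50/ED90 were calculated by the earlier protocol.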

For assay [6], the system named is FM3A. Description: in vitro cytotoxicity against mouse mammary tumor in cell culture. The assay is classed as functional, cell-based. An outline of the steps:
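Mouse mammary tumor FM3A cells in culture, used as a mammalian cytotoxicity control; EC50 determined.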

Consider `CC(C)(C)C1CCC2(CC1)OOCCCOO2`, for which the EC50 in assay [1] came to 3 nM; in assay [6], 30000 nM. Besides, the figures for the ED50 in assay [2] and in assay [5] were 52 mg/kg and 15 mg/kg, respectively. The ED90 was 84 mg/kg in assay [3] and 30 mg/kg in assay [5]. The same molecule displayed a Selectivity in assay [4] of 10000.
In the case of `C1CCCCCC2(CCCCC1)OOCCCOO2`, the EC50 came to 25 nM in assay [1] and 8000 nM in assay [6]. Further, the ED50 amounted to 20 mg/kg in assay [2] and 12 mg/kg in assay [5]. Besides, the ED90 in assay [3] came out at 40 mg/kg; in assay [5], 20 mg/kg. The molecule also displayed a Selectivity in assay [4] of 320.
Turning to `C1CCCCCC2(CCCCC1)OOCCCCCCCCOO2`, the EC50 in assay [1] turned out to be 1700 nM; in assay [6], 29000 nM. In addition, in assay [4], the Selectivity stood at 17.
On to `C1CCCCCC2(CCCCC1)OOCCCCOO2`, for which the results for the EC50 in assay [1] and in assay [6] were 100 nM and 17000 nM, respectively. For the same molecule, the Selectivity in assay [4] turned out to be 170. Moreover, the 50% effect level in assay [5] (ED50) was put at a dose of 48 mg/kg. The molecule also showed an ED90 in assay [5] of 65 mg/kg.
On the same counts, the results for `C1CCCCCC2(CCCCC1)OOCCCCCCOO2` are 10 nM, 16000 nM, 1600, 160 mg/kg and more than 200 mg/kg.
The like results for `CCCCCCC1(CCCCCC)OOCCCOO1` were, in that order, 200 nM, 19000 nM, 95, 60 mg/kg and 91 mg/kg.
Turning to `C1CCCCCC2(CCCCC1)OOCCCCCOO2`, the EC50 is 280 nM in assay [1] and 12000 nM in assay [6]. The molecule further gave a Selectivity in assay [4] of 43.
In the case of `C1COOC2(OOC1)C1CC3CC(C1)CC2C3`, the half-maximal effective concentration (EC50) stood at 50 nM in assay [1] and 58000 nM in assay [6]. Also, the Selectivity in assay [4] stood at 1160. This molecule yielded an ED50 in assay [5] of 100 mg/kg.
Molecule `CCCCCC1(CCCCC)OOCCCOO1` registered an EC50 in assay [1] of 310 nM. The Selectivity in assay [4] was 110. In assay [5], this molecule gave an ED50 of 30 mg/kg and an ED90 of 58 mg/kg. This molecule also displayed an EC50 in assay [6] of 34000 nM.
As for `C[C@@H]1CC[C@H]2[C@@H](C)C(=O)O[C@@H]3O[C@@]4(C)CC[C@@H]1[C@]32OO4` [ARTEMISININ], in assay [1], the EC50 worked out at 10 nM. The figures for the ED50 in assay [2] and in assay [5] were 13 mg/kg and 5 mg/kg, respectively. Further, the values for the ED90 in assay [3] and in assay [5] were 89 mg/kg and 32 mg/kg, respectively. Besides, the Selectivity in assay [4] is listed as 1000.
